Reference: PMC11796557 (RSC Advances, 2025)
pIC50: −log10 of the molar value.

How the values were obtained:
Format in all cases: cell-based
PC3 (prostate carcinoma) = experiment: MTT anticancer activity; conditions: Homo sapiens, 48 h, read-out: IC50 PC3
Outline: (§1)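 Cells kept in DMEM with 10% FBS, 1% penicillin–streptomycin and 1% L-glutamine at 37 °C, 5% CO₂. They were seeded at 10 000 per well and attached for 24 h, then exposed to varying concentrations (from a 10 mM DMSO stock) for 48 h. MTT (5 mg mL⁻¹) was added for 4 h, formazan dissolved in DMSO, and A570 read. IC50 was calculated. DMSO served as vehicle control and cisplatin or doxorubicin as positive control. Values are mean ± SD of three independent experiments (n = 9).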

A549 (lung carcinoma) = experiment: MTT anticancer activity; conditions: Homo sapiens, A549, 48 h, read-out: IC50 A549
Outline: as §1

MCF-7 (breast carcinoma) = experiment: MTT anticancer activity; conditions: Homo sapiens, MCF7, 48 h, read-out: IC50 MCF-7
Outline: as §1

normal fibroblasts = experiment: MTT cytotoxicity assay, normal fibroblasts; conditions: Fibroblast, 48 h, read-out: IC50 Fibroblasts
Outline: as §1

HCT116 (colon carcinoma) = experiment: MTT anticancer activity; conditions: Homo sapiens, HCT-116, 48 h, read-out: IC50 HCT116
Outline: as §1

Row | Structure (SMILES) | pIC50 (PC3 (prostate carcinoma)) | pIC50 (A549 (lung carcinoma)) | pIC50 (MCF-7 (breast carcinoma)) | pIC50 (normal fibroblasts) | pIC50 (HCT116 (colon carcinoma))
1 | O=C1CCCc2c1c(O)cc(=O)n2-c1ccccc1 [Compound 3a, 4-Hydroxy-1-phenyl-7,8-dihydroquinoline-2,5(1H,6H)-dione] | 3.82 | 3.72 | 3.72 | < 3.30 | 3.83
2 | Cc1ccc(-n2c3c(c(O)cc2=O)C(=O)CCC3)cc1 [Compound 3b, 4-Hydroxy-1-(p-tolyl)-7,8-dihydroquinoline-2,5(1H,6H)-dione] | 3.62 | 3.80 | 3.67 | < 3.30 | 3.79
3 | O=C1CCCc2c1c(O)cc(=O)n2-c1ccc(Cl)cc1 [Compound 3c, 1-(4-Chlorophenyl)-4-hydroxy-7,8-dihydroquinoline-2,5(1H,6H)-dione] | 3.60 | 3.59 | 3.58 | < 3.30 | 3.86
4 | O=C1CCCc2c1c(O)cc(=O)n2-c1ccc(F)cc1 [Compound 3d, 1-(4-Fluorophenyl)-4-hydroxy-7,8-dihydroquinoline-2,5(1H,6H)-dione] | 4.18 | 4.01 | 4.47 | < 3.30 | 4.33
5 | COc1ccccc1-n1c2c(c(O)cc1=O)C(=O)CCC2 [Compound 3e, 4-Hydroxy-1-(2-methoxyphenyl)-7,8-dihydroquinoline-2,5(1H,6H)-dione] | 4.35 | 4.17 | 4.20 | < 3.30 | 4.53
6 | CC1(C)CC(=O)c2c(O)cc(=O)n(-c3ccccc3)c2C1 [Compound 3f, 4-Hydroxy-7,7-dimethyl-1-phenyl-7,8-dihydroquinoline-2,5(1H,6H)-dione] | 4.02 | 3.90 | 4.15 | < 3.30 | 3.93
7 | CC1(C)CC(=O)c2c(O)cc(=O)n(Cc3ccccc3)c2C1 [Compound 3g, 1-Benzyl-4-hydroxy-7,7-dimethyl-7,8-dihydroquinoline-2,5(1H,6H)-dione] | 4.54 | 4.49 | 4.57 | < 3.30 | 4.74
8 | CC1(C)CC(=O)c2c(O)cc(=O)n(-c3ccc(F)cc3)c2C1 [Compound 3h, 1-(4-Fluorophenyl)-4-hydroxy-7,7-dimethyl-7,8-dihydroquinoline-2,5(1H,6H)-dione] | 4.53 | 4.06 | 4.49 | < 3.30 | 4.54
9 | COc1ccc(-n2c3c(c(O)cc2=O)C(=O)CC(C)(C)C3)cc1 [Compound 3i, 4-Hydroxy-1-(4-methoxyphenyl)-7,7-dimethyl-7,8-dihydroquinoline-2,5(1H,6H)-dione] | 4.47 | 4.14 | 4.30 | < 3.30 | 4.48
10 | COc1ccccc1-n1c2c(c(O)cc1=O)C(=O)CC(C)(C)C2 [Compound 3j, 4-Hydroxy-1-(2-methoxyphenyl)-7,7-dimethyl-7,8-dihydroquinoline-2,5(1H,6H)-dione] | 4.36 | 4.10 | 4.09 | < 3.30 | 4.42
11 | COc1cccc2c1C(=O)c1c(O)c3c(c(O)c1C2=O)C[C@@](O)(C(=O)CO)C[C@@H]3O[C@H]1C[C@H](N)[C@H](O)[C@H](C)O1 [Doxorubicin, reference compound] |  |  | 5.64 |  | 5.24
